The target of data set [1] is T1, Muscarinic acetylcholine receptor M1 (Homo sapiens) (UniProt P11229).
T1 sequence (whole entry): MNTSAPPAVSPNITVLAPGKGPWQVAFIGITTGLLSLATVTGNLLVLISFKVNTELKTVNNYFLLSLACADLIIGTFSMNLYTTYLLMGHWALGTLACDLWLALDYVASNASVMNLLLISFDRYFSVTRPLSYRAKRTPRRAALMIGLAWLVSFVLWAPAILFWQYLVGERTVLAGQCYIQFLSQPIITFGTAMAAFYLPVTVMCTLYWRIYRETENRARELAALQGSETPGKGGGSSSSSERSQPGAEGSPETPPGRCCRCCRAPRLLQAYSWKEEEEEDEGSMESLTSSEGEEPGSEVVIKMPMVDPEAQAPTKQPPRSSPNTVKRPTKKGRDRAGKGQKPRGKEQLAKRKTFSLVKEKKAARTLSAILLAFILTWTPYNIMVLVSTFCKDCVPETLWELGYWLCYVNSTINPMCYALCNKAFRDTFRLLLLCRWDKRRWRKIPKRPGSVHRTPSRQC
As to the kind of experiment: Agonist activity at human muscarinic acetylcholine receptor M1 expressed in CHO cells assessed as calcium mobilization at 0.3 uM by FLIPR assay relative to acetylcholine. The format is functional, cell-based.

The target in data set [2] is Muscarinic acetylcholine receptor M3 (Homo sapiens) (UniProt P20309). As to the kind of experiment: Agonist activity at human muscarinic acetylcholine receptor M3 expressed in CHO cells assessed as calcium mobilization at 0.3 uM by FLIPR assay relative to acetylcholine. The format is functional, cell-based.
Sequence of Muscarinic acetylcholine receptor M3 (Homo sapiens) (P20309 whole entry, looked up): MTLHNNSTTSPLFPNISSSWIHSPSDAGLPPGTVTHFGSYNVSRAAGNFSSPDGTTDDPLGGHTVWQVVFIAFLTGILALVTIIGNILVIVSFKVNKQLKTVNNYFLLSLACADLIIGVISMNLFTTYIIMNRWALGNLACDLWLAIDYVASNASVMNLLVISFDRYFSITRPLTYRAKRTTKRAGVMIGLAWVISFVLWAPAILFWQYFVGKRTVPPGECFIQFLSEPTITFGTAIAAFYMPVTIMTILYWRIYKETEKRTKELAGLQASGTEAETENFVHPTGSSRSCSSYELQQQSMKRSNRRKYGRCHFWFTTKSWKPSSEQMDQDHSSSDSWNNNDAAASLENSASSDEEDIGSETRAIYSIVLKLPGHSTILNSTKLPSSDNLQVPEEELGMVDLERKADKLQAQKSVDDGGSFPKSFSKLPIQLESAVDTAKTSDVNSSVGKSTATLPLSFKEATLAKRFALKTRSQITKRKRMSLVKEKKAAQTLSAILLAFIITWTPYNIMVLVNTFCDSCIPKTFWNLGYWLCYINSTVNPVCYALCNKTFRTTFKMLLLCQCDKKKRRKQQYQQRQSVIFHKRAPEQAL
Data set [3] deals with T2, Muscarinic acetylcholine receptor M2 (Homo sapiens) (UniProt P08172).
T2 sequence (whole entry): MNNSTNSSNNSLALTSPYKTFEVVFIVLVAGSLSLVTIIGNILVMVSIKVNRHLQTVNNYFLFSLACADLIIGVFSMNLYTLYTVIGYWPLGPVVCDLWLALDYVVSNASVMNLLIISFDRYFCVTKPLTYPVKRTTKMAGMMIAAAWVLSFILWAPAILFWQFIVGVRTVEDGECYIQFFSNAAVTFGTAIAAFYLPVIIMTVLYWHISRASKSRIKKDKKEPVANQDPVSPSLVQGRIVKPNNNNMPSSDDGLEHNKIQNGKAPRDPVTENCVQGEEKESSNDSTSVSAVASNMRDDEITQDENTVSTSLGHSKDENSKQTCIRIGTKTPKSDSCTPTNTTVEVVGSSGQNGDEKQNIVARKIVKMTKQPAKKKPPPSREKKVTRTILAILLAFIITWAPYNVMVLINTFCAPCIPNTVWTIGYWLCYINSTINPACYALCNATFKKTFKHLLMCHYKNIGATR
As to the kind of experiment: Agonist activity at human muscarinic acetylcholine receptor M2 expressed in CHO cells assessed as calcium mobilization at 0.3 uM by FLIPR assay relative to acetylcholine. The data set is classed as functional, cell-based.

For data set [4], the target named is T3, Muscarinic acetylcholine receptor M4 (Homo sapiens) (UniProt P08173).
T3 sequence (whole entry): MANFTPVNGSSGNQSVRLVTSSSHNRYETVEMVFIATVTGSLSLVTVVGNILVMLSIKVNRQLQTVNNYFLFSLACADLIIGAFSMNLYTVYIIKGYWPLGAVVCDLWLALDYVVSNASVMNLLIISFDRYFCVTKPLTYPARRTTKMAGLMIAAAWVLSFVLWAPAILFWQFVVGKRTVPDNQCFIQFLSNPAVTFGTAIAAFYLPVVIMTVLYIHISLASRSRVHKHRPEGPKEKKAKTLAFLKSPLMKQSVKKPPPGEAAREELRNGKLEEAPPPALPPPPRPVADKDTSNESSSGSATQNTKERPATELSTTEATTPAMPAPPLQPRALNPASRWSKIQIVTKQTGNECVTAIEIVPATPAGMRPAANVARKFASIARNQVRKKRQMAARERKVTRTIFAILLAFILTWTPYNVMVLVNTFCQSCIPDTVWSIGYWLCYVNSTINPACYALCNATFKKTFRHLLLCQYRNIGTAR
As to the kind of experiment: Agonist activity at human muscarinic acetylcholine receptor M4 expressed in CHO cells assessed as calcium mobilization at 0.3 uM by FLIPR assay relative to acetylcholine. The format is functional, cell-based. (Calcium assays in cells follow changes in intracellular calcium, usually with a dye or a luminescent sensor.)

Data set [5] deals with T1, Muscarinic acetylcholine receptor M1 (Homo sapiens). As to the kind of experiment: Intrinsic activity at human muscarinic acetylcholine receptor M1 expressed in CHO cells assessed as calcium mobilization by FLIPR assay relative to acetylcholine. The data set is classed as functional, cell-based.
Data set [6] concerns the target T3, Muscarinic acetylcholine receptor M4 (Homo sapiens). As to the kind of experiment: Intrinsic activity at human muscarinic acetylcholine receptor M4 expressed in CHO cells assessed as calcium mobilization by FLIPR assay relative to acetylcholine. The format is functional, cell-based.
In data set [7] the target is T4, Muscarinic acetylcholine receptor M5 (Homo sapiens) (UniProt P08912).
T4 sequence (whole entry): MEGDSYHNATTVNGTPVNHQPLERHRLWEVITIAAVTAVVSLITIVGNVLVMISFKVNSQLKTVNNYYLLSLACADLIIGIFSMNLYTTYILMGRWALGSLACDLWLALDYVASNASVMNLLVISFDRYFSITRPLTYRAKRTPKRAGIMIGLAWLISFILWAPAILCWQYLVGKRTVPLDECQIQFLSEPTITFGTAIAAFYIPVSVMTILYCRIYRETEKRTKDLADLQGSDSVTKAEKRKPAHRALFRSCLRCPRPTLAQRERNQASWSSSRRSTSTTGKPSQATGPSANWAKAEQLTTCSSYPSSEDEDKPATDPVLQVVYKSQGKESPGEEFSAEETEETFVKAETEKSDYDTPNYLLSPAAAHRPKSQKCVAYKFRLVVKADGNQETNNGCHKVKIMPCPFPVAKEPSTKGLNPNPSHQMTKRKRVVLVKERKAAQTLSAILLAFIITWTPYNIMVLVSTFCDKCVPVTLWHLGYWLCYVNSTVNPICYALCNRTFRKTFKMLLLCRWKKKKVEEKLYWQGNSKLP
As to the kind of experiment: Agonist activity at human muscarinic acetylcholine receptor M5 expressed in CHO cells assessed as calcium mobilization at 10 uM by FLIPR assay relative to acetylcholine. The data set is classed as functional, cell-based.

Data set [8] concerns the target T5, Muscarinic acetylcholine receptor M4 (Homo sapiens, UniProt P08173).
T5 sequence (P08173 whole entry): T3 sequence (whole entry)
As to the kind of experiment: Agonist activity at human muscarinic acetylcholine receptor M4 expressed in CHO cells assessed as calcium mobilization by FLIPR assay. The data set is classed as functional, cell-based.

The target in data set [9] is Voltage-gated inwardly rectifying potassium channel KCNH2 (Homo sapiens, UniProt Q12809). As to the kind of experiment: Inhibition of human ERG tail current after 5 mins by patch-clamp method. A general note: Patch clamp records ionic current or voltage across a cell membrane.
Sequence of Voltage-gated inwardly rectifying potassium channel KCNH2 (Q12809 whole entry): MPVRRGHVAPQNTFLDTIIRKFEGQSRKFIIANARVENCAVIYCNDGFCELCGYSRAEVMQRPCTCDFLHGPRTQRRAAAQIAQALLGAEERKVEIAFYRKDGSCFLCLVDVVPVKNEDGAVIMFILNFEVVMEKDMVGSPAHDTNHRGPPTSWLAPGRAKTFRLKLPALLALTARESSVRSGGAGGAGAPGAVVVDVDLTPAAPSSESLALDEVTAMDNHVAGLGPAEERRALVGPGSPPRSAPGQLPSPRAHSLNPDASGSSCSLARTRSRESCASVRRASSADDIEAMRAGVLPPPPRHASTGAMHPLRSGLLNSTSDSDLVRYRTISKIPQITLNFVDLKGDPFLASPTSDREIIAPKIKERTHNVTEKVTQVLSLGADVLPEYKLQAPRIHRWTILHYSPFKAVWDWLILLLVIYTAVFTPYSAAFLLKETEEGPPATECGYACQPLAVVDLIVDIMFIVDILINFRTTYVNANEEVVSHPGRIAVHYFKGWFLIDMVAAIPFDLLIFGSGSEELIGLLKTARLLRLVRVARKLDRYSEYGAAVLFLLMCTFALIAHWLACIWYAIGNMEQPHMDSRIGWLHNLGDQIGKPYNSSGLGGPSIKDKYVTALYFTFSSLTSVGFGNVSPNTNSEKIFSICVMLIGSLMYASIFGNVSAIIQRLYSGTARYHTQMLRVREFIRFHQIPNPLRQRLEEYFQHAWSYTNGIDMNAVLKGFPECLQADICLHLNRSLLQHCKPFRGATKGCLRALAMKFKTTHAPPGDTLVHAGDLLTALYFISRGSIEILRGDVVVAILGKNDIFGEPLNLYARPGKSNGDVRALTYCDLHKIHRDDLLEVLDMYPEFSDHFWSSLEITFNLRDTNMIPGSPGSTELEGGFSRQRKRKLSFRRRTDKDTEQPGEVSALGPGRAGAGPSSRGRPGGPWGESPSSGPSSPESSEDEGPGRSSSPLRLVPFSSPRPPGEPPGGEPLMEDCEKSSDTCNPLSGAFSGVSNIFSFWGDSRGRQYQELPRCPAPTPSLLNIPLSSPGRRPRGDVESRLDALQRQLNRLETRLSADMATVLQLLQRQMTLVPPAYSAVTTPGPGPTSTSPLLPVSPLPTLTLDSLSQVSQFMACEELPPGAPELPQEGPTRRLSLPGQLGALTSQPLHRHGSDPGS
Data set [10] addresses T6, Muscarinic acetylcholine receptor M1 (Homo sapiens, UniProt P11229).
T6 sequence (P11229 whole entry): T1 sequence (whole entry)
As to the kind of experiment: Agonist activity at human muscarinic acetylcholine receptor M1 expressed in CHO cells assessed as calcium mobilization by FLIPR assay. The format is functional, cell-based.

Data set [11] has as its target T7, Alpha-1D adrenergic receptor (Homo sapiens) (UniProt P25100).
T7 sequence (whole entry): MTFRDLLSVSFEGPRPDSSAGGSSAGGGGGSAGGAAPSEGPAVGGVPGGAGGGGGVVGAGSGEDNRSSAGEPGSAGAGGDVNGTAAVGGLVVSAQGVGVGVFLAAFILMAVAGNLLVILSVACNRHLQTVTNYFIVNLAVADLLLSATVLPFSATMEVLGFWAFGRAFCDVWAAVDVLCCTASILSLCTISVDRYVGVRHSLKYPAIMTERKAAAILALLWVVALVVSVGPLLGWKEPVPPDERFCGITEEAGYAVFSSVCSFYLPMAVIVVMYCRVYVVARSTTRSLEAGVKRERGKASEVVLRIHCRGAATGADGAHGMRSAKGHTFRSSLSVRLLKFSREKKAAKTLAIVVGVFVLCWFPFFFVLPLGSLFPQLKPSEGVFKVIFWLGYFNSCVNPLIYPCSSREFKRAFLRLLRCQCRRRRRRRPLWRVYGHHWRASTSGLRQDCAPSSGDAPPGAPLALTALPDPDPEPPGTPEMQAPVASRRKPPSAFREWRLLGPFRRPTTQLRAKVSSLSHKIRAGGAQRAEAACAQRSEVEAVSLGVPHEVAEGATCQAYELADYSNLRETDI
As to the kind of experiment: Binding affinity to human adrenaline alpha-1D receptor at 3 uM by radioligand displacement assay relative to control. Background: In a radioligand displacement assay an active substance lowers the binding of a labelled ligand.

Data set [12] can be described thus: Oral bioavailability in rat at 1 mg/kg. The data set is classed as ADME, organism-based. Particulars: in vivo.
A short description of data set [13]: Ratio of drug level in brain to plasma in rat. The format is ADME. The note with it: brain and plasma, read-out: BPR.
The target of data set [14] is T1, Muscarinic acetylcholine receptor M1 (Homo sapiens). As to the kind of experiment: Competitive antagonist activity at human muscarinic acetylcholine receptor M1 expressed in CHO cells assessed as inhibition of ACh-induced calcium mobilization. The data set is classed as functional, cell-based.
Data set [15] deals with Rattus norvegicus. As to the kind of experiment: Antipsychotic activity in po dosed Sprague-Dawley rat assessed as reversal of methamphetamine-induced hyperlocomotion administered 60 mins prior to methamphetamine challenge measured for 10 to 80 mins post methamphetamine challenge. The data set is classed as functional, organism-based. The method in brief: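 Rats were dosed orally with test compound (1–10 mg/kg) or vehicle 60 min before methamphetamine (0.1 mg/kg, ip). Locomotor activity was recorded for 80 min starting 10 min after the methamphetamine injection. Values are mean ± SEM, n = 6.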

The target in data set [16] is D(2) dopamine receptor (Homo sapiens) (UniProt P14416). As to the kind of experiment: Binding affinity to human dopamine D2 receptor at 3 uM by radioligand displacement assay relative to control.
Sequence of D(2) dopamine receptor (Homo sapiens) (P14416 whole entry): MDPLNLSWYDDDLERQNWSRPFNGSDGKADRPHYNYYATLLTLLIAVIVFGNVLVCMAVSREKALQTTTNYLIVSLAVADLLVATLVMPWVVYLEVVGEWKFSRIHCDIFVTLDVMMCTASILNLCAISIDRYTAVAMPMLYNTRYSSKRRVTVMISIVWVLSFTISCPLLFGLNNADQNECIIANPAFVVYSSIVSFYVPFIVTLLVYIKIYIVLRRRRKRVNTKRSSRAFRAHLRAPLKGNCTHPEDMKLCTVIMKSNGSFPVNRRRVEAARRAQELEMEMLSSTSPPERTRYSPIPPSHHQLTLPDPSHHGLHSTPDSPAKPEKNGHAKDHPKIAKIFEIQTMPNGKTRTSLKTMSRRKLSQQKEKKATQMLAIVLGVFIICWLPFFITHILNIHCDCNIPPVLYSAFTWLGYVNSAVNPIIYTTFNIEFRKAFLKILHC
Data set [17] deals with Histamine H1 receptor (Homo sapiens) (UniProt P35367). As to the kind of experiment: Binding affinity to human histamine H1 receptor at 3 uM by radioligand displacement assay relative to control.
Sequence of Histamine H1 receptor (Homo sapiens) (P35367 whole entry): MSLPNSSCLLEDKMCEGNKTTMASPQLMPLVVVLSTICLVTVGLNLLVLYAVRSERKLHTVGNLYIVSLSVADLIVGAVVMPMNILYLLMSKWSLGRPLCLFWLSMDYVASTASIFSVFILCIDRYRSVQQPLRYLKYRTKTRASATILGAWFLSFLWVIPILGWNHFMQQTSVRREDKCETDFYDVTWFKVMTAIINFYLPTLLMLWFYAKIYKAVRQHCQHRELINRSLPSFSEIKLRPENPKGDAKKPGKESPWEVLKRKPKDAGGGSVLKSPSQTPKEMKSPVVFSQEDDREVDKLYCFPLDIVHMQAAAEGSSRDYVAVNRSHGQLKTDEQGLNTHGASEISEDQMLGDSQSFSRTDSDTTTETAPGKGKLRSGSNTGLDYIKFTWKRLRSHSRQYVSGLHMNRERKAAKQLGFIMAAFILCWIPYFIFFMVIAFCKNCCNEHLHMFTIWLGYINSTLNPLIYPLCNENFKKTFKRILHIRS
The test system of data set [18] is P-gp. As to the kind of experiment: Activity of p-gp (unknown origin) assessed as efflux ratio. The format is ADME. The note with it: human, not told.

Activity calls are given as the source filed them. The rule behind the calls is not given here.

Results on six compounds are retold here after ChEMBL document CHEMBL3286277, “Discovery of N-sulfonyl-7-azaindoline derivatives as potent, orally available and selective M(4) muscarinic acetylcholine receptor agonists” (Bioorg Med Chem Lett, 2014).

One may read the Emax as the maximal effect, on the per cent scale that the assay sets. In general, EC50 refers to the concentration needed to bring the measured effect to its halfway point. For orientation: IC50 means the concentration that inhibits the measured activity by half. Read a high IC50 as weaker potency in that assay. Usually inhibition stands for the drop in the measured response relative to a control, in per cent. Broadly, the bioavailability is the share of a dose that reaches the circulation, judged against a reference dose that is usually intravenous. For orientation: efflux ratio means the permeability from basolateral to apical divided by that in the opposite direction, in the common usage.

Regarding `COC(=O)N1CCC(C)(CN2CCC3(CC2)CN(S(C)(=O)=O)c2ncccc23)CC1`, the Emax in [1] turned out to be 3%; in [2], 1%; in [3], 2%; in data set [4] it was 52%.
On to `CCOC(=O)N1CCC(CN2CCC3(CC2)CN(S(C)(=O)=O)c2ncccc23)CC1`, for which the Emax in data set [1] was 20%; in [2], 7%; in [3], 12%; in data set [7], 3%; in data set [4], 88%. The Intrinsic activity in data set [5] worked out at 59%; in data set [6], 83%. The EC50 in [8] was 93 nM; in data set [10], 352 nM. The compound further gave an IC50 in [9] of 1900 nM.
As to `CCOC(=O)N1CCC(C)(CN2CCC3(CC2)CN(S(C)(=O)=O)c2ncccc23)CC1`, the Emax was 5% in data set [1]; 4% in data set [2]; 3% in data set [3]; 3% in data set [7]; 94% in [4]. Further, the inhibition turned out to be 0% in data set [11], 0% in [16] and 27% in data set [17]. The same compound gave a bioavailability in [12] of 49%. The Intrinsic activity in data set [6] was 81%. In addition, the Kp in [13] was determined as 0.9. For the same compound, the inhibition result in data set [14] is “Active”. Further, the concentration giving a half-maximal response (EC50) in data set [8] turned out to be 13 nM. For the same compound, the Activity entry in [15] was “Dose-dependent effect”. For the same compound, in data set [18], the efflux ratio worked out at 0.9. The same compound displayed an IC50 in [9] of 3630 nM.
Turning to `CC(C)OC(=O)N1CCC(C)(CN2CCC3(CC2)CN(S(C)(=O)=O)c2ncccc23)CC1`, in [4], the maximal effect (Emax) amounted to 3%. Also, inhibition in data set [9] was half-maximal at 2750 nM (IC50).
Turning to `CC1(CN2CCC3(CC2)CN(S(C)(=O)=O)c2ncccc23)CCN(C(=O)OC(C)(C)C)CC1`, in data set [4], the Emax came to 2%.
Consider `CCOC(=O)N1[C@@H]2CC[C@H]1C[C@H](CN1CCC3(CC1)CN(S(C)(=O)=O)c1ncccc13)C2`, for which the maximum response (Emax) in [4] came to 4%.
